Experimental data from ChEMBL document CHEMBL4725498, “Synthesis and Biological Evaluations of Electrophilic Steroids Inspired by the Taccalonolides” (ACS Med Chem Lett, 2020).
Active and inactive are the calls of the source. No cut-off for these calls is given here.

Columns and labels:
HeLa [1] = assay: Cytotoxicity against human HeLa cells assessed as reduction in cell viability measured after 48 hrs by sulforhodamine B assay; type: functional; conditions: read-out: LC50 (the source's name)
Procedure, shortened: (§1)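 HeLa cells exposed to compound for 48 h, then growth measured by sulforhodamine B (SRB) staining. GI50 (50% growth inhibition), TGI (total growth inhibition) and LC50 (50% cytotoxicity) were read from concentration–response data. Values are average ± SEM, n = 3–5.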

HeLa [2] = assay: Antiproliferative activity against human HeLa cells assessed as growth inhibition measured after 48 hrs by sulforhodamine B assay; type: functional; procedure, shortened: as §1
HCC1937 = assay: Cytotoxicity against human HCC1937 cells assessed as reduction in cell viability measured after 48 hrs by sulforhodamine B assay; type: functional; conditions: read-out: LC50 (the source's name)
Procedure, shortened: (§2)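 Breast lines were tested in a 48 h SRB assay: four molecularly diverse triple-negative lines plus nontumorigenic MCF 10A, with MCF 10A tested up to 50 μM. LC50 values came from concentration–response curves. Complete cytotoxicity was taken as the concentration giving full cell kill after 48 h incubation.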

MDA-MB-231 = assay: Cytotoxicity against human MDA-MB-231 cells assessed as reduction in cell viability measured after 48 hrs by sulforhodamine B assay; type: functional; procedure, shortened: as §2
BT-549 [3] = assay: Cytotoxicity against human BT-549 cells assessed as reduction in cell viability measured after 48 hrs by sulforhodamine B assay; type: functional; conditions: read-out: LC50 (the source's name); procedure, shortened: as §2
Sus scrofa [4] = organism: Sus scrofa; assay: Inhibition of porcine brain tubulin polymerization assessed as reduction in rate and extent of tubulin polymerization at 20 uM by turbidimetric assay
Procedure, shortened: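 Purified porcine brain tubulin (20 μM) was incubated with 20 μM compound or DMSO vehicle. Polymerization was monitored turbidimetrically after shift to 37 °C.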

MDA-MB-453 = assay: Cytotoxicity against human MDA-MB-453 cells assessed as reduction in cell viability measured after 48 hrs by sulforhodamine B assay; type: functional; procedure, shortened: as §2
MCF-10A = assay: Cytotoxicity against human MCF10A cells assessed as reduction in cell viability measured after 48 hrs by sulforhodamine B assay; type: cell-based; procedure, shortened: as §2
[5] = Selectivity index, ratio of LC50 for human HeLa cells to LC50 for human HCC1937 cells measured after 48 hrs by sulforhodamine B assay; type: functional
SK-OV-3 [6] = assay: Antiproliferative activity against human SKOV3 cells assessed as reduction in cell growth at 0.01 to 10 uM incubated for 48 hrs by SRB assay; type: functional, cell-based; conditions: dose microM 0.01-10, time 48.0 hrs
SK-OV-3 [7] = assay: Antiproliferative activity against human SKOV3-M6/6 cells assessed as reduction in cell growth at 0.01 to 10 uM incubated for 48 hrs by SRB assay; type: functional, cell-based; conditions: dose microM 0.01-10, time 48.0 hrs
OVCAR-5 = assay: Antiproliferative activity against human OVCAR-5 cells assessed as reduction in cell growth at 0.01 to 10 uM incubated for 48 hrs by SRB assay; type: functional, cell-based; conditions: dose microM 0.01-10, time 48.0 hrs
ES2 = assay: Antiproliferative activity against human ES-2 cells assessed as reduction in cell growth at 0.01 to 10 uM incubated for 48 hrs by SRB assay; type: functional, cell-based; conditions: dose microM 0.01-10, time 48.0 hrs
HeLa [8] = assay: Inhibition of colony formation in human HeLa cells at 1.4 uM treated for 8 hrs followed by compound washout and measured after 11 days by crystal violet staining based assay; type: functional
Procedure, shortened: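 HeLa cells were treated for 8 h with 1.4 μM compound or EtOH vehicle, then the drug was washed out. Colonies were scored 11 days after removal. Groups were compared with vehicle by 1-way ANOVA with Dunnett's post hoc test.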

[9] = Selectivity ratio of antiproliferative activity against human SKOV3-M6/6 cells transfected with MDR1 to antiproliferative activity against human SKOV3 cells measured after 48 hrs by sulforhodamine B assay; type: functional
HeLa [10] = assay: Antiproliferative activity against human HeLa cells assessed as reduction in cell viability incubated for 8 hrs by sulforhodamine B assay; type: functional; conditions: read-out: LC50 (the source's name)
HeLa [11] = assay: Antiproliferative activity against human HeLa cells assessed as reduction in cell growth incubated for 8 hrs by trypan blue exclusion assay; type: functional, cell-based
Procedure, shortened: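 HeLa viability was followed during the first 8 h of treatment by trypan blue exclusion.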

Tubulin (Homo sapiens) [12] = biological target: T1, Tubulin (Homo sapiens) (UniProt P68371+Q9H4B7+P0DPH7+P68366+Q13509+Q71U36+P04350+Q3ZCM7+P07437+P68363+Q9BQE3+Q6PEY2+Q13885+Q9BVA1+Q9BUF5); assay: Induction of microtubule destabilization in human BT-549 cells assessed as loss of microtubule network at 100 nM incubated for 6 hrs by indirect immunofluorescence assay; type: cell-based
Procedure, shortened: (§3)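 BT-549 cells were treated for 6 h with compound or DMSO vehicle. Microtubules were then visualised by immunofluorescence with a β-tubulin antibody, scoring microtubule loss or bundling.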

Sus scrofa [13] = organism: Sus scrofa; assay: Inhibition of porcine brain tubulin polymerization assessed as reduction in rate and extent of tubulin polymerization at 5 to 10 uM by turbidimetric assay; conditions: dose microM 5-10
Procedure, shortened: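 Purified porcine brain tubulin (20 μM) was incubated with a range of compound concentrations. Polymerization was monitored turbidimetrically after shift to 37 °C.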

BT-549 [14] = assay: Cytotoxicity against human BT-549 cells assessed as concentration required for complete reduction in cell viability incubated for 48 hrs by sulforhodamine B assay; type: functional; procedure, shortened: as §2
Tubulin (Homo sapiens) [15] = biological target: T1, Tubulin (Homo sapiens); assay: Induction of microtubule stabilization in human BT-549 cells assessed as bundling of microtubule network at 1 microM incubated for 6 hrs by indirect immunofluorescence assay; type: cell-based; procedure, shortened: as §3

| SMILES | CC50 (HeLa [1]) [nM] | GI50 (HeLa [2]) [nM] | TGI (HeLa [2]) [nM] | CC50 (HCC1937) [nM] | CC50 (BT-549 [3]) [nM] | inhibition (Sus scrofa [4]) | Activity (SK-OV-3 [6]) | Activity (SK-OV-3 [7]) | Activity (OVCAR-5) | Activity (ES2) | Ratio [9] | Activity (Tubulin (Homo sapiens) [15]) | further results |
| --- | --- | --- | --- | --- | --- | --- | --- | --- | --- | --- | --- | --- | --- |
| C[C@]12C[C@H]3O[C@H]3C[C@@H]1CC[C@H]1[C@@H]3[C@@H]4O[C@@H]4C(=O)[C@@]3(C)CC[C@@H]12 | 1090 | 520 | 740 | 470 | 1070 | inactive | Active | Active | Active | Active | 5 | – | LC50 (concentration killing 50% of cells) (MDA-MB-231): 2500 nM; LC50 (concentration killing 50% of cells) (MDA-MB-453): 740 nM; LC50 (MCF-10A): > 50000 nM; RatioLC50 [5]: 2; inhibition at 1.4 µM (HeLa [8]): 100%; CC50 (HeLa [10]): 1400 nM; Activity (HeLa [11]): inactive |
| C[C@]12CC=CC[C@@H]1CC[C@@H]1[C@@H]2CC[C@]2(C)C(=O)C=C[C@@H]12 | 1070 | 470 | 720 | 1390 | 610 | Active | – | – | – | – | – | inactive | CC50 (MDA-MB-231; read-out: LC50 (the source's name)): 1920 nM; Activity (Tubulin (Homo sapiens) [12]): inactive; inhibition (Sus scrofa [13]): Dose-dependent effect; CC100 (BT-549 [14]): 1 µM |
| CC(=O)O[C@H]1C(=O)[C@@]2(C)[C@H]([C@H](OC(=O)c3ccccc3)[C@]3(O)C[C@H](OC(=O)[C@H](O)[C@@H](NC(=O)c4ccccc4)c4ccccc4)C(C)=C1C3(C)C)[C@]1(OC(C)=O)CO[C@@H]1C[C@@H]2O [PACLITAXEL] | – | – | – | – | – | – | Active | Active | Active | Active | 25 | Active | – |
